Source: PubChem
Hits are enriched below; roughly 1.3% of the tested compounds scored in any of these assays.
HCV NS3 hel inh: inhibitors of HCV NS3 helicase, primary screen, biochemical, Cy5 molecular beacon fluorescence | NS3 helicase DNA unwinding | Hepatitis C virus NS3 helicase | 290,000 tested, 0.56% active | AID 1800, 2009 | inhibition, % at 10.9 µM;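 active = inhibition above the mean of all tested compounds plus 3 SD, set per campaign, cut at about 35% in these data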
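Compound dosing – single dose, 10.9 µM nominal final, DMSO 0.8% final · System – NS3 helicase fragment of HCV · Buffer or medium – MOPS pH 6.5, MgCl2, DTT, Tween20, BSA · Signal – Cy5 beacon fluorescence read at start and 1 h · Also added – annealed dual-labelled DNA beacon duplex, ATP-started · Schedule – 1 h at 25 °C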
Hep lipid drop: inhibitors of hepatocyte lipid droplet formation, primary screen, imaging, high-throughput imaging, BODIPY stain; AML12 mouse hepatocytes, oleate lipid droplets; inhibition, % at 6.5 µM; 240,000 tested, 0.4% active;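 active = lipid droplet intensity inhibited by at least 50%, with more than 500 cells counted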
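Material: mouse AML12 hepatocyte cell line, fixed after treatment; Timing: compound with oleate, overnight; Technique: high-content imaging of BODIPY-stained droplets and DAPI nuclei; Probe or stimulus: oleate, 100 µM final; Dosing: compound at 6.5 µM only.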
HCV core dimer: inhibitors of HCV core protein dimerization, primary screen, biochemical, TR-FRET, high-throughput | TR-FRET GST/Flag-core106 dimerization, 1536-well | inhibition, % at 5 µM | 300,000 tested, 0.33% active | AID 1899, 2009;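 active = inhibition above the mean of all tested compounds plus 3 SD, set per screening campaign, cut at about 45% in these data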
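assay system = GST-tagged and Flag-tagged HCV core protein residues 1-106 | controls = unlabelled core106 and no-GST-core106 wells | incubation = compound-protein-antibody incubation 4 h at 22.5 °C | probe or stimulus = Eu donor and XL665 acceptor anti-tag antibodies | read-out = % inhibition based on acceptor/donor emission ratio | signal = TR-FRET 671 and 617 nm emission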
TbMetRS inhib: T. brucei MetRS inhibitors, primary screen, biochemical, luminescence; methionyl-tRNA synthetase (Trypanosoma brucei brucei); purified T. brucei MetRS, ATP depletion, Kinase-Glo luminescence; inhibition, % at 11.9 µM; 360,000 tested, 0.4% active; AID 624268, 2012;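 active = inhibition above a per-plate cutoff of the control wells' mean inhibition plus 3 SD, cut at about 5.5% in these data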
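Assay system: T. brucei methionyl-tRNA synthetase, purified | Medium: HEPES buffer with MgCl2, KCl, DTT, spermine, BSA, pyrophosphatase | Compound: 11.9 µM single point | Incubation: 15 min enzyme-compound preincubation, 2 h reaction, 10 min detection, 25 °C | Measured by: Kinase-Glo luciferase luminescence reporting remaining unconsumed ATP | Measure: % inhibition normalized to control-well medians | Replication: Singlicate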
Tb MetRS conf: T. brucei MetRS inhibitors, confirmation, biochemical, luminescence | AID 624412, 2012 | T. brucei MetRS enzyme, luminescence (ATP depletion) | shares compounds with TbMetRS inhib | inhibition, % at 11.9 µM | 1,400 tested, 93% active; in the data active = inhibition above about 7%
Jurkat cytotox: Jurkat T cell cytotoxicity, cytotoxicity control for T. brucei MetRS inhibitor project, luminescence, high throughput. shares compounds with TbMetRS inhib. Jurkat cells viability, ATP luminescence. inhibition, % at 8.3 µM. 1,400 tested, 12% active. AID 624413, 2012; in the data active = inhibition above about 15%
Tb MetRS inh FP: T. brucei MetRS inhibitors, orthogonal assay for T. brucei MetRS inhibitor project, biochemical, fluorescence polarization; shares compounds with TbMetRS inhib; purified T. brucei MetRS; inhibition, % at 11.9 µM; 1,400 tested, 44% active; in the data active = inhibition above about 17%
Of the large screens only hits and unclear results are named; the others gave an inactive call (follow-up assays come after a bar, where shown).

Cc1ccc2nc(-c3ccc(SCC(=O)O)nc3)[nH]c2c1	TbMetRS inhib 10 (no result: Hep lipid drop) | Tb MetRS conf 21 | Jurkat cytotox inactive | Tb MetRS inh FP inactive
O=C(CSc1nnc(CCc2nc3ccccc3[nH]2)n1-c1ccccc1)NCc1ccco1	none
COc1ccc(CNC(=O)CSc2nc3ccc(C)cc3[nH]2)cc1OC	TbMetRS inhib 8.9 | Tb MetRS conf 21 | Jurkat cytotox inactive | Tb MetRS inh FP inactive
CCC(=O)c1c[nH]c(C(=O)NCc2cccc(C(F)(F)F)c2)c1	TbMetRS inhib 6.0 (no result: Hep lipid drop) | Tb MetRS conf 12 | Jurkat cytotox inactive | Tb MetRS inh FP inactive
CC(=O)c1ccc(S(=O)(=O)Nc2ccc(N3CCOCC3)cc2)cc1	none
Nc1ccc2c(c1)C(=O)C(=O)c1ccccc1-2	TbMetRS inhib 22 | Tb MetRS conf 15 | Jurkat cytotox 97 | Tb MetRS inh FP inactive
CN1CCSc2ccc(C(=O)NCc3cccc(Br)c3)cc21	TbMetRS inhib 5.7 | Tb MetRS conf 11 | Jurkat cytotox inactive | Tb MetRS inh FP inactive
COc1ccc(N2CC(C)(C)[C@H](CC(=O)Nc3ccccc3)C2=O)cc1	none (no result: HCV NS3 hel inh, Hep lipid drop, HCV core dimer)
O=C(c1cc2cc(F)ccc2[nH]1)N1CCC(Cc2ccccc2)CC1	none
O=C(NCc1cc(Cl)cc(Cl)c1)c1ccc2nc([C@H]3C[C@H](O)[C@@H](CO)O3)[nH]c2c1	TbMetRS inhib 22 (no result: HCV NS3 hel inh, Hep lipid drop, HCV core dimer) | Tb MetRS conf 49 | Jurkat cytotox inactive | Tb MetRS inh FP 33
C=CCNc1ncnc2c1[nH]c1ccccc12	TbMetRS inhib 21 (no result: Hep lipid drop) | Tb MetRS conf 35 | Jurkat cytotox inactive | Tb MetRS inh FP inactive
Clc1ccccc1-c1ccc2ncnc(NCc3cccnc3)c2c1	TbMetRS inhib 12 (no result: HCV NS3 hel inh, Hep lipid drop, HCV core dimer) | Tb MetRS conf 44 | Jurkat cytotox inactive | Tb MetRS inh FP 33
O=C1C2Sc3[nH]c(=O)sc3C(c3cc([N+](=O)[O-])ccc3O)C2C(=O)N1c1ccccc1 (stereo not drawn)	TbMetRS inhib 16 | Tb MetRS conf 19 | Jurkat cytotox inactive | Tb MetRS inh FP inactive
COc1cccc(-c2c(C(=O)O)cc(O)c3ccc(OC)cc23)c1	none (no result: HCV NS3 hel inh, Hep lipid drop, HCV core dimer)
O=C(Nn1c(-c2ccc(Br)cc2)nc2ccccc2c1=O)c1ccc([N+](=O)[O-])cc1	TbMetRS inhib 8.7 | Tb MetRS conf 18 | Jurkat cytotox inactive | Tb MetRS inh FP inactive
Cc1cc2c(cc(C(=O)OC(C)C(=O)NCc3ccc(F)cc3)n2C)o1 (stereo not drawn)	none (no result: HCV NS3 hel inh, Hep lipid drop, HCV core dimer)
N#Cc1c(NCCCO)nc(NCc2ccccc2)c2c1CCN(Cc1ccccc1)C2	TbMetRS inhib 42 (no result: Hep lipid drop) | Tb MetRS conf 36 | Jurkat cytotox inactive | Tb MetRS inh FP 19
Cc1ccc2[nH]c(=O)c(CN(Cc3cccs3)Cc3nnnn3Cc3ccccc3)cc2c1	TbMetRS inhib 9.1 (no result: Hep lipid drop) | Tb MetRS conf 21 | Jurkat cytotox inactive | Tb MetRS inh FP inactive
O=C(Cc1ccccc1)N/N=C/C=C/c1ccccc1[N+](=O)[O-]	TbMetRS inhib 7.0 | Tb MetRS conf 11 | Jurkat cytotox inactive | Tb MetRS inh FP inactive
N#Cc1c(C(F)(F)F)cc(-c2ccc(F)cc2)nc1SCC(=O)O	none
COC(=O)c1ccc(-c2ccco2)n1Cc1cccc(C)c1	none
O=C(CSc1nnc(CCc2nc3ccccc3[nH]2)n1-c1ccccc1)NCc1ccccc1	TbMetRS inhib 6.2 | Tb MetRS conf 9.2 | Jurkat cytotox inactive | Tb MetRS inh FP inactive
CCOC(=O)N1CCC(c2cc(=O)n3[nH]c(C)c(-c4ccc(F)cc4)c3n2)CC1	none
Cc1ccc2nc(SCC(=O)NCc3ccc(S(N)(=O)=O)cc3)[nH]c2c1	none
O=C(CSc1ccc(-c2nc3ccccc3[nH]2)cn1)Nc1ccc(S(=O)(=O)N2CCCC2)cc1	TbMetRS inhib 30 | Tb MetRS conf 33 | Jurkat cytotox inactive | Tb MetRS inh FP 31
CC1C(c2ccccc2)OCCN1C(=S)Nc1ccc(S(=O)(=O)N2CCCCC2)cc1 (stereo not drawn)	none (no result: HCV NS3 hel inh, Hep lipid drop, HCV core dimer)
O=C(NCc1cc(Br)cc(Br)c1OC(=O)c1ccccc1[N+](=O)[O-])c1ccccc1	TbMetRS inhib 23 | Tb MetRS conf 28 | Jurkat cytotox inactive | Tb MetRS inh FP 20
CC1=NN(c2ccccc2)C(=O)C1N=Nc1ccc(C)cc1 (stereo not drawn)	none (no result: TbMetRS inhib)
CCOC(=O)CNC(=O)C1CCCc2c1[nH]c1ccc(Cl)cc21 (stereo not drawn)	TbMetRS inhib 12 | Tb MetRS conf 20 | Jurkat cytotox inactive | Tb MetRS inh FP inactive
O=C(CSc1nnnn1-c1ccccc1)Nc1ncc(Cc2cccc(Cl)c2Cl)s1	none
NC(=S)NNc1cc(Cl)cc(Cl)c1	TbMetRS inhib 8.1 | Tb MetRS conf 18 | Jurkat cytotox inactive | Tb MetRS inh FP inactive
Cc1c(NS(=O)(=O)c2cccc(C(=O)NCc3cccc(Cl)c3)c2)c(=O)n(-c2ccccc2)n1C	TbMetRS inhib 18 (no result: HCV NS3 hel inh, Hep lipid drop, HCV core dimer) | Tb MetRS conf 43 | Jurkat cytotox inactive | Tb MetRS inh FP 27
c1cncc(CNc2ncnc3ccc(-c4cccnc4)cc23)c1	none (no result: HCV NS3 hel inh, Hep lipid drop, HCV core dimer)
Cc1ccc(N2CC(c3nc4ccccc4[nH]3)CC2=O)c(C)c1 (stereo not drawn)	TbMetRS inhib 8.3 | Tb MetRS conf 9.2 | Jurkat cytotox inactive | Tb MetRS inh FP inactive
CC1=NNC(=O)C1CC(=O)N/N=C/C(C)=C/c1ccccc1 (stereo not drawn)	none
COc1ccc(C2N(Cc3ccccc3)CCN2Cc2ccccc2)cc1[N+](=O)[O-]	none
O=[N+]([O-])c1ccc(/C=C/c2ccc3ccccc3n2)cc1	none
CCNc1nc(NCC)nc(N/N=C/c2ccc([N+](=O)[O-])o2)n1	none
O=C1C(Nc2ccc(O)cc2)=C/C(=N/S(=O)(=O)c2cccs2)c2ccccc21	TbMetRS inhib 6.2 (no result: HCV core dimer) | Tb MetRS conf 9.8 | Jurkat cytotox 94 | Tb MetRS inh FP inactive
